High-throughput results as filed in PubChem BioAssay.
KCNQ1 act: human KCNQ1 channel potentiation or activation. P51787. CHO-K1 KCNQ1, thallium flux FluxOR fluorescence; hits give high values. B-score at 10 µM. 0.35% of 310,000 active;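 active = fluorescence ratio B-score, a plate-corrected score, at least three library SD, with initial intensity B-score within 5 SD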
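assay system = KCNQ1-transfected CHO-K1 cells | medium = assay buffer with matched DMSO | probe or stimulus = depolarizing K+/Tl+ stimulus, K2SO4 and Tl2SO4 each 12.5 mM in 5x stock | dosing = single dose | incubation = dye 90 min, compound 20 min, room temperature | detection = kinetic FluxOR fluorescence, 10 s baseline plus 110 s post-stimulus | evaluation = ratio B score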
KCNQ1 block: inhibitors of human KCNQ1 potassium channel. P51787. CHO-K1 KCNQ1, FluxOR thallium flux fluorescence; hits give high values. B-score at 10 µM. 1.3% of 310,000 active. AID 2642;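 active = compounds whose thallium flux B-score, printed positive for inhibition, exceeds three library SD while starting fluorescence stays within three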;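 note: channel opened by potassium depolarization with thallium stimulus after 20 min compound exposure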
KCNK9 inh: inhibitors of human KCNK9 two-pore domain potassium channel. Q9NPC2. HEK293 KCNK9, FluxOR thallium flux fluorescence; hits give low values. B-score at 10 µM. 1.2% of 310,000 active. AID 488922;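 active = ratio B-score over 3 SD below the library mean, with starting fluorescence within 5 SD of its mean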;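 note: negative B-score means less thallium flux so channel inhibition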
KCNK3 inh: human KCNK3 channel inhibition, primary screen. O14649. CHO-KCNK3 thallium flux, FluxOR fluorescence; hits give low values. B-score at 10 µM. 0.84% of 340,000 active;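 active = B-score under library mean minus 4 SD, starting fluorescence ratio at most library mean plus 5 SD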;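 note: more negative B-score means stronger inhibition of thallium flux through KCNK3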
hERG rescue: shields human hERG channel from block by proarrhythmic agents. 0.51% of 310,000 active. Q12809. CHO-hERG, FluxOR thallium flux, dofetilide IC70 present. activation (rescue from dofetilide block), less the hit threshold, % at 10 µM;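 active = activation above the mean of controls blocked by dofetilide plus 5 SD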;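 note: thallium influx through hERG after potassium depolarization seen as dye fluorescence rise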
Kir21 block: blocks the mouse Kir2.1 inward-rectifier potassium channel; 0.85% of 310,000 active; AID 1672; HEK293-Kir2.1, FluxOR thallium flux fluorescence; hits give low values; P35561; B-score at 10 µM;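 active = fluorescence ratio B-score at or below minus 3 SD of library scores, with starting-brightness B-score within 2 SD, cut at about -4.2 in these data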;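 note: channel flux triggered by added potassium and thallium sulfate stimulus; B-score of peak minus minimum fluorescence over baseline after thallium stimulus; more negative B-score means stronger Kir2.1 block with less thallium influx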
* = called active by the depositor; i = inactive; . = no result shown. Hits are enriched below; roughly 3.7% of the tested compounds scored in any of these assays.

SMILES	KCNQ1 act	KCNQ1 block	KCNK9 inh	KCNK3 inh	hERG rescue	Kir21 block
COc1ccc(C(=O)CC(=O)C(=O)Nc2ccccc2Cl)cc1	i	i	i	i	12.5*	0.21
Cc1ccc(Oc2ccc(NC(=O)Cn3ccsc3=N)cc2)cc1	22*	i	i	i	-15.9	-4.46*
COc1ccc(C2=NS(=O)(=O)N(C)C(C(=O)N3CCCCC3C)=C2)cc1 (stereo unspecified)	i	i	i	i	-14.8	1.03
Cc1cccc(CN2CCC(n3nccc3NC(=O)CCCc3ccccc3)CC2)n1	i	i	i	i	-4.0	-2.35
CN(C)CCNC(=O)c1c(CSc2ccc(Cl)cc2)noc1C(=O)NCc1ccccc1	i	i	i	i	-4.1	1.28
COc1ccccc1C=NN=C(NN=Cc1ccccc1OC)NN=Cc1ccccc1OC	.	.	.	-11.2*	.	.
CCC(=O)N1c2ccc(S(=O)(=O)N3CCN(c4ccccc4Cl)CC3)cc2CC1C (stereo unspecified)	i	i	i	i	-10.6	1.19
CCOC(=O)N1CCN(S(=O)(=O)c2ccc3c4c(cccc24)C(=O)N3)CC1	i	i	i	i	-9.0	0.47
COc1cc(NC(=O)COc2cc(O)c3c(c2)OC(C)(C)CC3=O)cc(OC)c1OC	i	9*	i	i	-28.0	0.02
Cc1cccc(NC(=O)/C(C#N)=C\c2ccc(C(=O)O)cc2)c1	i	i	i	i	-8.7	0.76
CCn1c(=O)c(C(=O)NCCCc2ccccc2)c(O)c2ccccc21	i	6*	i	i	-6.7	0.05
O=C(c1ccco1)N1CCN=C1SCc1ccc(F)cc1	39*	i	i	i	-7.6	-2.37
CC1CCC(n2c(=S)[nH]c3ccccc3c2=O)CC1 (stereo unspecified)	56*	i	i	i	18.5*	-2.19
Brc1cccc(CNCc2cccs2)c1	i	i	i	i	-4.8	-0.5
Cc1cc(C[n+]2ncsc2N)c2ncccc2c1	i	i	i	i	-19.7	-0.5
Cc1cc(C(=O)NCc2ccccc2Cl)n(-c2ccccc2)n1	i	i	i	i	-17.1	0.1
Cc1ccc(CN2CCSc3ccc(C(=O)NCCCN4CCOCC4)cc32)cc1	i	i	i	i	-16.8	-3.48
Cc1cc(C(=O)COC(=O)c2cccc(NS(C)(=O)=O)c2)c(C)n1CC1CCCO1 (stereo unspecified)	.	.	.	i	.	.
O=C1CCCN1CCCNS(=O)(=O)c1cccc(F)c1	i	i	i	i	4.9*	-1.34
O=C(c1sc2ccccc2c1Cl)N1CCN(c2ncccn2)CC1	i	i	i	i	-8.2	1.65
Cc1ccc(-c2n[nH]c(=S)n2/N=C/c2c(C)[nH]n(-c3ccccc3)c2=O)cc1	i	i	i	i	-16.1	0.58
COc1ccc([N+](=O)[O-])c(S(=O)(=O)c2ccc(Cl)cc2)n1	i	i	i	i	-7.7	-4.64*
S=C(NCc1ccccc1)NCc1cccc(Cl)c1	i	i	i	i	-14.6	-3.1
CCn1ncc(CN2CCC(Oc3cc(C(=O)NC4CC4)ccc3OC)CC2)c1C	i	i	i	i	-9.6	-0.27
CCOC(=O)c1cc(-c2ccccc2)sc1NC(=O)C(C)N1C(=O)c2ccccc2C1=O (stereo unspecified)	i	i	-7.97*	i	-2.8	0.72
O=C(NC(=S)N1CCc2ccccc21)c1ccccc1	i	i	i	i	24.0*	3.48
COc1cc(/C=N/N2C(=O)CSC2=S)cc(Br)c1O	.	.	.	-9.36*	.	.
CO/N=C(/CS(=O)c1ccc(Br)cc1)c1ccc(OC)cc1 (stereo unspecified)	i	i	i	i	-11.5	-8.95*
